An excerpt weighted towards active compounds, which were near 3.9% of everything screened.
TMEM16A act = TMEM16A chloride channel activators or potentiators, primary screen, cell-based, HTS. Anoctamin-1 (Mus musculus), Q8BHY3. HEK293 TMEM16A/YFP-H148Q/I152L, iodide quench fluorescence; stronger effect = lower value. B-score at 10 µM. 340,000 compounds, 0.3% hits. AID 623877, 2012;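 active = fluorescence-ratio B-score plate-corrected deviation score at least 3 library SD below zero, with starting fluorescence score within 5 deviations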;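 also: channel opened by trigger with iodide after compound preincubation; score built on the fluorescence ratio of max minus min over baseline; more negative score means more quench and so TMEM16A activation or potentiation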
CRFBP-R2 block = antagonists of CRF-BP/CRF-R2 complex, primary screen, cell-based, HEK293, calcium dye fluorescence, uHTS. CRF-induced calcium fluorescence. AID 588475, 2011. inhibition, % at 11.8 µM. 350,000 compounds, 0.59% hits;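 active = inhibition of the ligand-induced calcium signal above about 50% at the single tested concentration, limit read from the data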
ANO1 block = TMEM16A chloride channel inhibitors, primary screen, cell-based, HTS; Anoctamin-1 (Mus musculus), Q8BHY3; HEK293 TMEM16A/YFP iodide influx fluorescence, ionomycin; normalized B-score (activity score, 25-100; higher = stronger inhibition) at 10 µM; 310,000 compounds, 1.2% hits;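 active = ratio plate-corrected score three or more library SD toward inhibition, starting fluorescence score within five deviations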;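 also: score derived from kinetic fluorescence span divided by baseline fluorescence per well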
CRFR2-BP ag = agonists of CRF-BP/CRF-R2 complex, primary screen, cell-based, HEK293, calcium dye fluorescence, uHTS; CRF-binding protein / CRF receptor 2 complex (human); calcium dye fluorescence (FLIPR); percent of saturating CRF peptide response; activation, % at 13.2 µM; 350,000 compounds, 0.46% hits; AID 588473, 2011;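 active = activation of at least 50%, plus an integration ratio under a set limit after plate pattern correction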
TAAR1 agonist = human TAAR1 agonists, primary screen, Fluo-8 calcium fluorescence, CHO RD-HGA16 cells | vehicle wells 0%, saturating PEA agonist 100% | activation, % at 3 µM | 360,000 compounds, 0.99% hits;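 active = activation above the mean activation of all test compounds in the run plus 3 SD, cut at about 38% in these data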
Target sequence (Q96RJ0 whole entry, looked up): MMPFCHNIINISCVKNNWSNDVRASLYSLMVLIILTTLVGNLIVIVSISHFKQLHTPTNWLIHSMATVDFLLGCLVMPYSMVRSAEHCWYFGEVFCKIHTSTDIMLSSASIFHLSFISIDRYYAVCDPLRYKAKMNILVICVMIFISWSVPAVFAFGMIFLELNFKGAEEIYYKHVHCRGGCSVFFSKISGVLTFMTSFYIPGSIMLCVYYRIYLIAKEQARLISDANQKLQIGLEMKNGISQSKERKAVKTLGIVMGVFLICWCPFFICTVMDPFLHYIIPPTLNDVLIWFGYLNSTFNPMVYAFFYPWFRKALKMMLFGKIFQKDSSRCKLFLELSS
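System: CHO RD-HGA16 cells carrying human TAAR1 plus Gα16; Incubation: 17-24 h seeding, 75 min 37 °C dye, 30 min RT; Measured by: Fluo-8 fluorescence, 5 s baseline then 140 s kinetic read; Control set: DMSO and PEA EC100; Replication: single well for each compound.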
TAAR1 antagonist = human TAAR1 antagonists, primary screen, Fluo-8 calcium fluorescence, CHO RD-HGA16 cells | 360,000 compounds, 1.5% hits | inhibition, % at 3 µM | antagonist | Trace amine-associated receptor 1 (Homo sapiens), Q96RJ0;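 active = inhibition above a per-plate cutoff, the mean inhibition of test compounds on that plate plus 3 SD, cut at about 49% in these data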
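Material: RD-HGA16 CHO cells with stable hTAAR1 and Gα16; Dosing: single nominal final test compound concentration of 3 µM; Schedule: seeding 17-24 h prior, 75-min 37 °C, 30-min RT dye loading; Detection: kinetic Fluo-8 calcium fluorescence measurement; Measure: % inhibition from peak post-agonist over basal fluorescence ratio; Benchmarks: vehicle and agonist controls.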
TMEM16A reconf = TMEM16A chloride channel inhibitors, confirmation, cell-based, re-confirmation. shares compounds with ANO1 block. HEK293 TMEM16A/YFP-H148Q, iodide quench fluorescence; ionomycin added to raise cell calcium. inhibition, % at 10 µM. 2,300 compounds, 39% hits. AID 652189, 2013;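 active = mean duplicate percent inhibition, scaled so buffer wells are 0 and the reference blocker 100, over three buffer SD above buffer mean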
TMEM16A Ca cntr = calcium mobilization in TMEM16A/YFP HEK293 cells, confirmation, counter-screen for TMEM16A inhibitor project. shares compounds with ANO1 block. Fluo4 calcium mobilization. calcium response (% of ionomycin), % at 10 µM. 2,300 compounds, 2% hits. AID 652231, 2013;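 active = duplicate-averaged calcium signal over 20% of the ionomycin maximum, relative to buffer baseline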;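 also: each well's signal is peak minus trough fluorescence divided by its pre-addition baseline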
YFP-HEK293 quench = iodide YFP quench changes in parental YFP-HEK293, counter-screen for TMEM16A inhibitor project, cell-based | shares compounds with ANO1 block | ionomycin | YFP ratio F(max-min)/F0 at 10 µM | 2,300 tested, under 10 active;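 active = yellow fluorescent protein signal ratio exceeding the buffer control mean by over 5 SD of those controls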;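 also: ratio is mean of duplicate wells from kinetic YFP trace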
ClC-1 inh = ClC-1 chloride channel inhibition, selectivity assay for TMEM16A inhibitor project, cell-based, voltage-dependent ClC-1. ratio percent, % at 10 µM. 2,300 tested, under 10 active. CHO ClC-1-YFP, iodide influx fluorescence quench; iodide control reads 0, buffer control 100. shares compounds with ANO1 block. AID 652236, 2013;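 active = duplicate-mean ratio percent above the mean of iodide-only control wells, which defines zero, plus 5 of their SD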;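 also: higher percent means stronger block of ClC-1 iodide influx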
Hits are given with their value; i = inactive; nt = no result shown.

SMILES	TMEM16A act	CRFBP-R2 block	ANO1 block	CRFR2-BP ag	TAAR1 agonist	TAAR1 antagonist	TMEM16A reconf	TMEM16A Ca cntr	YFP-HEK293 quench	ClC-1 inh
Cc1sc2nc(CN(C(=O)NC3CCCCC3)C3CCCC3)[nH]c(=O)c2c1C	i	i	i	i	i	i	nt	nt	nt	nt
Cc1nonc1NC(=O)CSc1nc2ccccc2o1	i	i	i	i	i	i	nt	nt	nt	nt
Cc1ccc(C)c(OCC(=O)NCCNC(=O)COc2cc(C)ccc2C)c1	i	i	100	i	i	i	i	i	i	i
Cc1cc(C(=O)CSc2nnc(-c3ccco3)o2)c(C)n1Cc1ccco1	i	i	i	i	i	i	i	i	i	i
C#CCN(C(=O)CC1C(=O)NCCN1C/C=C/c1ccccc1)C1CCCCC1 (stereo not given)	i	i	i	i	i	i	nt	nt	nt	nt
CC1(C(=O)NCc2cccc3ccccc23)CCN1Cc1cc2ccccc2o1 (stereo not given)	nt	nt	nt	nt	i	i	nt	nt	nt	nt
CCOc1cc(C(=S)N2CCC(O)CC2)ccc1OS(=O)(=O)c1ccc(Br)cc1	i	i	25	i	i	i	i	i	i	i
O=C(NCc1ccc2c(c1)OCO2)c1ccc2c(c1)OCO2	i	i	i	i	i	i	nt	nt	nt	nt
CCn1cc(C(=O)O)c(=O)c2cnc(N3CCN(C(=S)Nc4ccccc4C(F)(F)F)CC3)nc21	i	i	i	i	i	i	nt	nt	nt	nt
COC(=O)C1=C(CCc2ccccc2)NC(=O)NC1c1ccc([N+](=O)[O-])cc1 (stereo not given)	i	i	i	i	i	i	nt	nt	nt	nt
c1ccc(OC2CCCCC2N2CCOCC2)cc1 (stereo not given)	nt	i	nt	i	i	i	nt	nt	nt	nt
C=CCn1c(SC(C)C(=O)NCc2ccc3c(c2)OCO3)nc2scc(-c3ccccc3)c2c1=O (stereo not given)	i	i	100	i	i	i	i	i	i	i
COC(=O)c1cc(S(=O)(=O)N2CCC(c3cc(OC)ccc3OC)C2)c[nH]1 (stereo not given)	i	i	i	i	i	i	nt	nt	nt	nt
CC(C)OCCCn1c(=NC(=O)c2ccncc2)c(C#N)cc2c(=O)n3ccccc3nc21	i	i	25	i	i	i	i	28%	i	i
O=c1cc(-c2ccccc2Cl)oc2c(NS(=O)(=O)c3cccs3)ccc(O)c12	i	i	25	i	i	i	27%	i	i	i
O=C(Cn1nc(Cl)nc1Cl)c1ccccc1	i	i	i	i	i	i	nt	nt	nt	nt
C=CCNC(=O)c1oc2ccc(S(=O)(=O)N(CC)CC)cc2c1C	i	i	25	i	i	i	i	i	i	i
O=C(Nc1ccc(O)cc1)c1ccccc1OCc1ccccc1	i	i	i	i	i	i	nt	nt	nt	nt
COc1ccc(Cl)cc1NC(=O)CN1C(=O)CC(C)S(=O)(=O)c2ccccc21 (stereo not given)	i	i	i	i	i	i	nt	nt	nt	nt
CCN(C(=O)CSc1nnc(-c2cccc(F)c2)n1N)c1c(N)n(Cc2ccccc2)c(=O)[nH]c1=O	i	i	nt	i	i	i	nt	nt	nt	nt
COC(=O)CCCCCN1C(=O)NC(c2ccccc2)C(C(=O)OCc2ccccc2)=C1C (stereo not given)	i	i	25	i	i	i	16%	i	i	i
CCc1ccc(CNc2ccc(N3CCN(C(C)=O)CC3)cc2)cc1	i	i	25	i	i	i	i	i	i	i
COc1ccc(C(=O)Nc2ccc(S(=O)(=O)N3CCc4ccccc43)cc2)cc1	i	i	100	i	i	51	34%	i	i	i
N#C/C(=C(/O)CSc1ccccc1C(=O)O)c1nc2ccccc2s1	i	i	i	i	i	i	nt	nt	nt	nt
CCCc1c(-c2ccc(Cl)cc2)ncn1Cc1cccc(-c2ccccc2)c1	nt	nt	nt	nt	i	i	nt	nt	nt	nt
SMILES	TMEM16A act	CRFBP-R2 block	ANO1 block	CRFR2-BP ag	TAAR1 agonist	TAAR1 antagonist	TMEM16A reconf	TMEM16A Ca cntr	YFP-HEK293 quench	ClC-1 inh
Cc1cc(=O)oc2cc(OCC(=O)OCC(=O)N3CCc4ccccc43)ccc12	i	i	25	i	i	i	i	i	i	i
CCc1cc(C(=O)COc2ccccc2F)c(O)cc1O	i	i	100	i	i	i	47%	i	i	i
COc1cc2c(cc1NCc1ccccn1)oc1ccccc12	i	i	100	i	i	i	i	i	i	i
O=C1CCCCC/C1=N/Nc1ccc(OCc2ccccc2)cc1	i	i	i	i	i	i	nt	nt	nt	nt
COc1ccccc1N1CCN(C(c2ccccc2Cl)c2nnnn2C(C)(C)C)CC1 (stereo not given)	i	i	100	i	nt	nt	25%	i	i	i
CN(C)S(=O)(=O)c1cccc(COC(=O)c2cccnc2Cl)c1	i	i	25	i	i	i	i	i	i	i
Cc1c(Cl)cccc1NC(=S)NNc1ncc(C(F)(F)F)cc1Cl	i	i	25	i	i	i	40%	i	i	i
Cc1cccc2cc3c(N)c(C(=O)Nc4ccc(N5CCOCC5)cc4)sc3nc12	i	i	i	i	i	i	i	i	i	i
Cc1nc(C(=O)NNC(=O)c2ccc(C(F)(F)F)cc2)cs1	i	i	i	i	i	i	nt	nt	nt	nt
Cc1cccc2sc(NC(=O)CN(C)S(=O)(=O)c3ccc(Br)s3)nc12	i	i	100	i	i	i	i	i	i	i
O=C(CSc1ccc(F)cc1)NCCSc1ccccc1	i	i	i	i	i	i	nt	nt	nt	nt
CCCc1cc(C(=O)Cc2ccc(C(=O)OCC)o2)c(O)cc1O	i	i	100	i	i	i	66%	i	i	i
CCCc1cc(=O)n2[nH]cc(-c3ccc(Cl)cc3)c2n1	i	i	100	i	i	i	i	i	i	i
Cc1ccc(CNC(=O)CCNS(=O)(=O)c2cccc3nsnc23)cc1	i	i	100	i	i	i	i	i	i	i
